Holding throughout (type): functional, Homo sapiens
The subject of test [1] is HMEC. Kind of test: Ability to inhibit HMEC1-mediated LDL oxidation at 10 uM evaluated by TBARS formation in the presence of copper. Details: scale not given: the % may be the effect or the level left. In short, it runs like this: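 Human plasma LDL (100 µg apoB/mL) was incubated with subconfluent HMEC-1 in serum-free RPMI-1640 with 1 µM Cu2+ for 6 h at 37 °C. Cells had been serum-starved for 24 h. Compound was added in DMSO just before oxidation, in duplicate. TBARS in the medium were measured fluorimetrically (Yagi), as % of cell-oxidized LDL without antioxidant. Mean of four determinations.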

In test [2] the test system is HMEC. The test is described as follows: Cytotoxic effect of LDL oxidized by HMEC1 cells at 10 uM by MTT assay expressed as percentage of viability in unstimulated control. In short, it runs like this:
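LDL (100 µg apoB/mL) was first oxidized by HMEC-1 for 6 h in RPMI with 1 µM Cu2+ and compound at 10 µM. This LDL then stayed on serum-starved HMEC-1 for a 24 h pulse. Viability was read by MTT as % of control cells in fresh RPMI without LDL or antioxidant. Mean of four determinations.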
A general note: Tetrazolium assays rely on reduction of a dye to a coloured formazan, in cell work by metabolically active cells.

The subject of test [3] is HMEC. Kind of test: Ability to inhibit HMEC1-mediated LDL oxidation at 100 uM evaluated by TBARS formation in the absence of copper. Details: scale not given: the % may be the effect or the level left.
For test [4], the system named is HMEC. The test is described as follows: Ability to inhibit HMEC1-mediated LDL oxidation at 10 uM evaluated by TBARS formation in the absence of copper. Details: scale not given: the % may be the effect or the level left.

Each structure is given as a SMILES string.

On to `CCOP(=O)(O)/C=C/c1ccc(O)c(OC)c1`, for which the Activity in test [1] is reported as 52.7%; in test [2] it was 21.7%.

For `CCOP(=O)(O)/C=C/c1cc(OC)c(O)c(OC)c1`, the Activity in test [1] turned out to be 16%; in test [2], 45%.

Consider `CCOP(=O)(O)/C=C/c1ccc(O)cc1`, for which the Activity was 101% in test [1] and 13.3% in test [2].

With `COc1ccc(/C=C/C(=O)Nc2ccccn2)cc1OC`, the Activity in test [1] came to 100%; in test [2], 20.7%.

In the case of `COc1cc(/C=C/C(=O)SCCNC(C)=O)cc(OC)c1O`, the Activity is on record as 8% in test [3], 12.7% in test [1], 88.7% in test [2] and 18% in test [4].

Take `CCOP(=O)(/C=C/c1cc(OC)c(O)c(OC)c1)OCC`: the results for the Activity in test [1] and in test [2] were 13% and 81%, respectively.

Consider `COc1cc(/C=C/C(=O)SCCNC(C)=O)ccc1O`, for which the values for the Activity in test [1] and in test [2] were 40.3% and 69.3%, respectively.

In the case of `CCOP(=O)(/C=C/c1ccc(O)c(OC)c1)OCC`, the Activity in test [1] came out at 32.3%; in test [2], 75.7%.

For `CCOP(=O)(/C=C/c1ccc(O)cc1)OCC`, the Activity in test [1] is 77.6%; in test [2], 65.3%.

As to `COc1ccc(/C=C/C(=O)SCCNC(C)=O)cc1`, the results for the Activity in test [1] and in test [2] were 109% and 21.7%, respectively.

On to `COc1cc(/C=C/C(=O)NCCc2c[nH]c3ccccc23)ccc1O`, for which the Activity in test [1] amounted to 9.6%; in test [2], 93.6%.

Take `COc1cccc(/C=C/C(=O)Nc2ccccn2)c1`: the Activity was determined as 61.3% in test [1] and 48.7% in test [2].

As for `CC(=O)NCCSC(=O)/C=C/c1ccc(O)cc1`, the Activity in test [1] came to 95.6%; in test [2], 22.6%.

As to `Cc1c(C)c2c(c(C)c1O)CC[C@@](C)(CCC[C@H](C)CCC[C@H](C)CCCC(C)C)O2` [ALPHA-TOCOPHEROL], the values for the Activity in test [1] and in test [2] were 55% and 29%, respectively.

`CC(C)(Sc1cc(C(C)(C)C)c(O)c(C(C)(C)C)c1)Sc1cc(C(C)(C)C)c(O)c(C(C)(C)C)c1` [PROBUCOL]: the figures for the Activity in test [1] and in test [2] were 10% and 92%, respectively.

The values are drawn from ChEMBL document CHEMBL1140433, “Design, synthesis, and evaluation of pharmacological properties of cinnamic derivatives as antiatherogenic agents” (2005).
